Test results: ChEMBL document CHEMBL1157570, “Development of potent and selective inhibitors of ecto-5'-nucleotidase based on an anthraquinone scaffold” (J Med Chem, 2010)
Active and inactive are the calls of the source. The calls are words filed in the database; no cut-off is given here.

Assays:
[1] = target: T1, 5'-nucleotidase (Rattus norvegicus) (UniProt P21588); assay: Inhibition of rat ecto-5'-nucleotidase expressed in Sf9 cells by competitive Michaelis-Menten plot
T1 sequence (whole entry): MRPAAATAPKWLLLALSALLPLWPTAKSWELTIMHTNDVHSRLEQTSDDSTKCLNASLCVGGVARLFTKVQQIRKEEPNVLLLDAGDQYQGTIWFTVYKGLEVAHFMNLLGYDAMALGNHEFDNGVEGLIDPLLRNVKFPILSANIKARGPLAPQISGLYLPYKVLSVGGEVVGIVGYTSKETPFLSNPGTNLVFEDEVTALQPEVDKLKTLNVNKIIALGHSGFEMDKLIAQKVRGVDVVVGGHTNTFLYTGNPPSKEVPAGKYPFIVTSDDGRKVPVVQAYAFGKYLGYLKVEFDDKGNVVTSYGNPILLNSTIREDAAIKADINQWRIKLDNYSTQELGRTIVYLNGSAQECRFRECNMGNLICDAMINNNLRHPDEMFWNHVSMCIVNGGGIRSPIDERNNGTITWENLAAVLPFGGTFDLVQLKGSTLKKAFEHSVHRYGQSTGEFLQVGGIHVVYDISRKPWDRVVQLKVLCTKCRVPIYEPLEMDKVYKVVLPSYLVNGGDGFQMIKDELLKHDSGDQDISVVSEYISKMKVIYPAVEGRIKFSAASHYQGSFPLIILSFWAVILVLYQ
Summary of the method: (§1)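 Purified recombinant rat eN from Sf9 cells. Reaction rates measured across a range of AMP concentrations, with inhibitor absent or at 0.2, 1 or 5 μM. Adenosine formed was quantified by capillary electrophoresis at 260 nm. Km and Vmax were compared on Michaelis-Menten and Lineweaver-Burk plots to assign the inhibition mode.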

[2] = target: T2, Ectonucleoside triphosphate diphosphohydrolase 1 (Rattus norvegicus, UniProt P97687); assay: Inhibition of rat NTPdase1 by capillary electrophoresis method
T2 sequence (P97687 whole entry): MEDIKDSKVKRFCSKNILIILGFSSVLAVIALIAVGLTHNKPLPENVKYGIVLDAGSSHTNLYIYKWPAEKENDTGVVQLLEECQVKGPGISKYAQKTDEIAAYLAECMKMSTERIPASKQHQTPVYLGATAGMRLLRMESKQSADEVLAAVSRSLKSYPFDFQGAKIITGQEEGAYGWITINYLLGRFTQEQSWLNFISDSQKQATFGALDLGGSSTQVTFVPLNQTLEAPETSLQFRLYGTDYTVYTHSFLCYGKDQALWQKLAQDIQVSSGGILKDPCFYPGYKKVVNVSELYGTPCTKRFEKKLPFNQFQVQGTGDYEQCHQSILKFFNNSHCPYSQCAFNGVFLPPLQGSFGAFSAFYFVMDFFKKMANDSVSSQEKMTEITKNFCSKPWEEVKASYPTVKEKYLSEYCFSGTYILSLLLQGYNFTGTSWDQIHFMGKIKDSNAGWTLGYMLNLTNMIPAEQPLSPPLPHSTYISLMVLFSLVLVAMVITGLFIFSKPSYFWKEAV

P2Y purinoceptor 6 = P2Y purinoceptor 6 (Rattus norvegicus, UniProt Q63371); assay: Antagonist activity at rat P2Y6 receptor expressed in astrocytoma cells assessed as inhibition of intracellular calcium mobilization; format: functional, cell-based
Summary of the method: (§2)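 Astrocytoma cells stably expressing the receptor, loaded with Fura-2 AM. Cells preincubated with test agent for at least 20 min, then challenged with 1 μM UTP (P2Y2), 3 μM UTP (P2Y4) or 3 μM UDP (P2Y6). Ca2+ fluorescence read at ex 320/em 520 nm. Full curves (7-8 concentrations over 3 log units) run when inhibition exceeded 40% at 10 μM. Three experiments, each in triplicate.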

[3] = target: T1, 5'-nucleotidase (Rattus norvegicus); assay: Inhibition of rat ecto-5'-nucleotidase expressed in Sf9 cells by competitive Lineweaver-Burke plot; summary of the method: as §1
[4] = target: T3, Ectonucleoside triphosphate diphosphohydrolase 2 (Rattus norvegicus, UniProt O35795); assay: Inhibition of rat NTPdase2 by capillary electrophoresis method
T3 sequence (O35795 whole entry): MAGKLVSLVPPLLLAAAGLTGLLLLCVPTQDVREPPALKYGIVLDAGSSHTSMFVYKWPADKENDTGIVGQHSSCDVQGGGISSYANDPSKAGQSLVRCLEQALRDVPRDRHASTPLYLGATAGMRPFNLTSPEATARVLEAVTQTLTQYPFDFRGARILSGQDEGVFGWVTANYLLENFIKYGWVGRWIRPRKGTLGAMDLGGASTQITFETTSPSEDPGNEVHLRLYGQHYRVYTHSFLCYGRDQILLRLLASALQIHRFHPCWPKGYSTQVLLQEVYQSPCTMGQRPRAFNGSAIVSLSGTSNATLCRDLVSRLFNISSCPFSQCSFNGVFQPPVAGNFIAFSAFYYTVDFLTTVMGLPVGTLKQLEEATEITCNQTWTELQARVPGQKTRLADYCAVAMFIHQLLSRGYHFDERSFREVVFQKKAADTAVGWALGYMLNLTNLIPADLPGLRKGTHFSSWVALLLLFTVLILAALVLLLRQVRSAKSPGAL

[5] = target: T4, Nucleoside triphosphate diphosphohydrolase 3 (Rattus norvegicus, UniProt A6I415); assay: Inhibition of rat NTPdase3 by capillary electrophoresis method
T4 sequence (A6I415 whole entry): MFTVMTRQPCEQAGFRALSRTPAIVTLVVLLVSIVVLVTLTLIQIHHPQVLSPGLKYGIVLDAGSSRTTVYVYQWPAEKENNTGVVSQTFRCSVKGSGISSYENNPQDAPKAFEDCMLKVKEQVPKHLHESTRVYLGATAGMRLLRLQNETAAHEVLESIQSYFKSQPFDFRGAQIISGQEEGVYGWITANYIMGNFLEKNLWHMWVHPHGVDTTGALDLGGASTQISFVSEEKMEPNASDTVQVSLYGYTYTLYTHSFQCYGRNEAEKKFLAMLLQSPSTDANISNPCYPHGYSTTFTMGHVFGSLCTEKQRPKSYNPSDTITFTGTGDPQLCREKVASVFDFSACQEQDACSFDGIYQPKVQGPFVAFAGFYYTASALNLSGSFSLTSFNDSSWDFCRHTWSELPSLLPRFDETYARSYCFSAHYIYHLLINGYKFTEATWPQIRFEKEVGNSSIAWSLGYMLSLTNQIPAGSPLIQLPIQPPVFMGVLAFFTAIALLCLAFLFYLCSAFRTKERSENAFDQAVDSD

5'-nucleotidase = target: T5, 5'-nucleotidase (Rattus norvegicus, UniProt P21588); assay: Inhibition of rat ecto-5'-nucleotidase expressed in Sf9 cells by capillary electrophoresis method
T5 sequence (P21588 whole entry): T1 sequence (whole entry)
Summary of the method: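 Rat eN, GST-fused, made in Sf9 cells and purified on GSH-agarose. 500 μM AMP in Hepes pH 7.4 with Mg2+/Ca2+, 37 °C for 15 min. Adenosine measured by capillary electrophoresis at 260 nm. Inhibitor at 6-8 concentrations spanning about 3 log units. […] Three experiments, each in duplicate.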

[6] = target: T6, Ectonucleoside triphosphate diphosphohydrolase 2 (Homo sapiens, UniProt Q9Y5L3); assay: Inhibition of human NTPdase2 by capillary electrophoresis method
T6 sequence (Q9Y5L3 whole entry): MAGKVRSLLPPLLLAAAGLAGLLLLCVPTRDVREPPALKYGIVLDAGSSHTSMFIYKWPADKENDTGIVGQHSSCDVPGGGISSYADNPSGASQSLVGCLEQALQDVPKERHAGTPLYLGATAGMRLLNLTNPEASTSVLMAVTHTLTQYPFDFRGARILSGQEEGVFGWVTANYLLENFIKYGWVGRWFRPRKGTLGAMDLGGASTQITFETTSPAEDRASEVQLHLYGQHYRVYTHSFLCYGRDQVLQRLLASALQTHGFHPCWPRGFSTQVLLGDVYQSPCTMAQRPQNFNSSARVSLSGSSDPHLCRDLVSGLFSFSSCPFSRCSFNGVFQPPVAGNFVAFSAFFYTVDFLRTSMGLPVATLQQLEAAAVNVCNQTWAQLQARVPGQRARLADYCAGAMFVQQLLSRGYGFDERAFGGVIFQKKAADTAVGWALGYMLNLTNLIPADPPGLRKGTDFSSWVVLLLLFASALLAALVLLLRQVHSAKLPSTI
Summary of the method: (§3)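 Membrane preparations containing human NTPDase1, 2 or 3. Inhibitor added in water or 1% DMSO. Incubated 10 min at 37 °C, stopped at 99 °C for 5 min. Diluted with 20 μM UMP as internal standard, then analysed by capillary electrophoresis. Triplicates in two experiments.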

[7] = target: T7, Ectonucleoside triphosphate diphosphohydrolase 3 (Homo sapiens, UniProt O75355); assay: Inhibition of human NTPdase3 by capillary electrophoresis method; summary of the method: as §3
T7 sequence (O75355 whole entry): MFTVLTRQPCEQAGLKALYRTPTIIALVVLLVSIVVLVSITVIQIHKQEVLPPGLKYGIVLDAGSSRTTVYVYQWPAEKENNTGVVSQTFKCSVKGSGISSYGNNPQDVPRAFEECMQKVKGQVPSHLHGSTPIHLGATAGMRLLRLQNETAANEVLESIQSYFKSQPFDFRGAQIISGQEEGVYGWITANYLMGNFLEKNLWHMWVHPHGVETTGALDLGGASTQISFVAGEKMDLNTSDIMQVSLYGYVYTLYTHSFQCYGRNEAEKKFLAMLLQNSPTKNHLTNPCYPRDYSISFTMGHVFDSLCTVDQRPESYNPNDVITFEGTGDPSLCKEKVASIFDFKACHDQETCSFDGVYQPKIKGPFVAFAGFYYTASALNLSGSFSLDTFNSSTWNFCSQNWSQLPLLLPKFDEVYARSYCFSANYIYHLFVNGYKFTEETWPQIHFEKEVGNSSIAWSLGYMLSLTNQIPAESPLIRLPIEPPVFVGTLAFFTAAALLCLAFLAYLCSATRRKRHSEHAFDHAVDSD

P2Y purinoceptor 2 = P2Y purinoceptor 2 (Homo sapiens, UniProt P41231); assay: Antagonist activity at human P2Y2 receptor expressed in astrocytoma cells assessed as inhibition of intracellular calcium mobilization; format: functional, cell-based; summary of the method: as §2
[8] = target: T8, Ectonucleoside triphosphate diphosphohydrolase 1 (Homo sapiens, UniProt P49961); assay: Inhibition of human NTPdase1 by capillary electrophoresis method; summary of the method: as §3
T8 sequence (P49961 whole entry): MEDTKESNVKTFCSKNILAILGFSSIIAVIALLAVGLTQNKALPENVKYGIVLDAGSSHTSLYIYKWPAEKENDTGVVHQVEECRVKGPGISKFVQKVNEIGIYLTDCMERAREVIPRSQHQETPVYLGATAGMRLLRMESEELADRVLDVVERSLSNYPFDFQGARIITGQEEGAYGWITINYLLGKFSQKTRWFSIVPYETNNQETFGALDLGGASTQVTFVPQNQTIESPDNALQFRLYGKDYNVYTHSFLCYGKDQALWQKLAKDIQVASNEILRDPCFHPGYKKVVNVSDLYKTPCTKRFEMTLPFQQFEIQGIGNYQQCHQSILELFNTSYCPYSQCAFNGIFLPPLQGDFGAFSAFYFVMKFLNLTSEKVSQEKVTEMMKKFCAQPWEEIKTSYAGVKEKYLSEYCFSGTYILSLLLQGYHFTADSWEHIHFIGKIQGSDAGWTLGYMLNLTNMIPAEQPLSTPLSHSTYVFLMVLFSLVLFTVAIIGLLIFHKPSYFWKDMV

P2Y purinoceptor 4 = P2Y purinoceptor 4 (Homo sapiens, UniProt P51582); assay: Antagonist activity at human P2Y4 receptor expressed in astrocytoma cells assessed as inhibition of intracellular calcium mobilization; format: functional, cell-based; summary of the method: as §2
[9] = Selectivity ratio of Ki for rat ecto-5'-nucleotidase to Ki for human NTPdase1

Sequence of P2Y purinoceptor 6 (Q63371 whole entry): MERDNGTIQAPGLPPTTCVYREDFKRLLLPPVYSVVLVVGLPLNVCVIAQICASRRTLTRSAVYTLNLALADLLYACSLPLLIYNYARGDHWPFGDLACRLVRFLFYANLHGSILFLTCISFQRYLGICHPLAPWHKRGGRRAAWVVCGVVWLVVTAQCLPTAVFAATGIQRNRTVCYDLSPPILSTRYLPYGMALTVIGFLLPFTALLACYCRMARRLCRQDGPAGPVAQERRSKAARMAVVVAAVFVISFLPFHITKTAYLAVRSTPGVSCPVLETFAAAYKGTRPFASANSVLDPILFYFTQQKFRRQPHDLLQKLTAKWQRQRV
Sequence of P2Y purinoceptor 4 (P51582 whole entry): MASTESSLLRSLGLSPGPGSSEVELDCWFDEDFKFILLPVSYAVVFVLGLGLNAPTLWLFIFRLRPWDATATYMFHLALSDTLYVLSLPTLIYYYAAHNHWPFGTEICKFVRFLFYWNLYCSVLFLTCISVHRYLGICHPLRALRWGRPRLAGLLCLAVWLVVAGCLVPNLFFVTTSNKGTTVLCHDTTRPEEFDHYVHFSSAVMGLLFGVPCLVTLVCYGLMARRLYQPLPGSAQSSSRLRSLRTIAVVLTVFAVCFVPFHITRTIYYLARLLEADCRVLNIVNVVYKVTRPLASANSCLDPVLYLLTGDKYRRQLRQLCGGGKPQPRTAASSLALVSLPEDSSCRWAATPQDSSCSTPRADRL
Sequence of P2Y purinoceptor 2 (P41231 whole entry): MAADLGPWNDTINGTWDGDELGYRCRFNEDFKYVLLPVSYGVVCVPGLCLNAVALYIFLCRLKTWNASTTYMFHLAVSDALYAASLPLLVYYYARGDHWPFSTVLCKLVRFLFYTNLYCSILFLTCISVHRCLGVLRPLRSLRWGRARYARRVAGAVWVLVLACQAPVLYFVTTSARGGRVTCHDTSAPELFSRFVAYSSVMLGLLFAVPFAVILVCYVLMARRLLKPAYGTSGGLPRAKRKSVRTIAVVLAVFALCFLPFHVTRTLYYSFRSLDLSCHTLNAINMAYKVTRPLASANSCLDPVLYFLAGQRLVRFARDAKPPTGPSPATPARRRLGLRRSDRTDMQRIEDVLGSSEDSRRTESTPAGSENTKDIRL

Row | inhibition [1] | Ki [2] [µM] | IC50 (P2Y purinoceptor 6) [µM] | inhibition [3] | Ki [4] [µM] | Ki [5] [µM] | Ki (5'-nucleotidase) [µM] | Ki [6] [µM] | Ki [7] [µM] | IC50 (P2Y purinoceptor 2) [µM] | Ki [8] [µM] | IC50 (P2Y purinoceptor 4) [µM] | Ratio Ki [9] | SMILES
1 | Active | > 150 | 30 | Active | > 400 | 1.5 | 0.53 | – | – | – | – | – | – | Nc1c(S(=O)(=O)O)cc(Nc2cccc3ccccc23)c2c1C(=O)c1ccccc1C2=O
2 | – | – | > 10 | – | – | – | 0.15 | > 200 | > 60 | 10 | 2.59 | > 10 | 17 | Nc1c(S(=O)(=O)O)cc(Nc2ccc3cc4ccccc4cc3c2)c2c1C(=O)c1ccccc1C2=O
